Data set [1] has as its target T1, Tyrosine-protein kinase JAK3 (Homo sapiens, UniProt P52333).
T1 sequence (P52333 whole entry): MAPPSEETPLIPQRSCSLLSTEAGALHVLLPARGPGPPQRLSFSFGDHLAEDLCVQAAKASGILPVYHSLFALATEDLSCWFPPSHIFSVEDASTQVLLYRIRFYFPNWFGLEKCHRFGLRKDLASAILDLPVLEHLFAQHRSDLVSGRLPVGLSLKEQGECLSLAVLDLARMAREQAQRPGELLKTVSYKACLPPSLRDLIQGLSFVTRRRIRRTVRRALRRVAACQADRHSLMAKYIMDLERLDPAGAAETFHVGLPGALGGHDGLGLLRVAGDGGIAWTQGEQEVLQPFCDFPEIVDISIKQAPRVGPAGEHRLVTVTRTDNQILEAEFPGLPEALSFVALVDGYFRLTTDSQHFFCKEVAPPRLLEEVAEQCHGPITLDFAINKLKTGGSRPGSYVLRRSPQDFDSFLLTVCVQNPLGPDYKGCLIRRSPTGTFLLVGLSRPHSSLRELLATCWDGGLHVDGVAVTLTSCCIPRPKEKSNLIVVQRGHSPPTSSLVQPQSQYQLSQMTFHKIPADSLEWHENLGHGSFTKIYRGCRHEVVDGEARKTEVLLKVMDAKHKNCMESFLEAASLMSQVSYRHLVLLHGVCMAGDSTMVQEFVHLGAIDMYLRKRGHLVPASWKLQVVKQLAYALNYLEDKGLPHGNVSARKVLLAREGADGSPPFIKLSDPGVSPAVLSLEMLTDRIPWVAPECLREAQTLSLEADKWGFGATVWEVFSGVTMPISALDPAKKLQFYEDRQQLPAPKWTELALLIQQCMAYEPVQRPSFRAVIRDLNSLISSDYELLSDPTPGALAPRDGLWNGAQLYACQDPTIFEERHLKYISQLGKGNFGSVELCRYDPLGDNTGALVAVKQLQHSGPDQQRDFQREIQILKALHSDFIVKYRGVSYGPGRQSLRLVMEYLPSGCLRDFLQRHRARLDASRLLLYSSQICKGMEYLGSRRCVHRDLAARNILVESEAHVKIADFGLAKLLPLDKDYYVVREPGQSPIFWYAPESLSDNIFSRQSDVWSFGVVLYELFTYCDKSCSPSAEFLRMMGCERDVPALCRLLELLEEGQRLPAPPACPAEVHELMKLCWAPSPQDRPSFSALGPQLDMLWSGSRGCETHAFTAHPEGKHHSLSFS
Put plainly: Inhibition of human JAK3. The gist of the method: (§1)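 Panel of 82 kinases. Radiometric filter-binding assay with ATP at or near Km. Compound tested at 0.01, 0.10 and 1.0 μM. Values expressed as minimum possible fold selectivity against Jak2.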

Data set [2] deals with Canis familiaris. The data set is described as follows: AUC (0 to 12 hrs) in beagle dog at 10 mg/kg, po. The format is ADME, organism-based, Canis lupus familiaris, Plasma. Also on record: time < 12 hr, dose 10 mg/kg, route oral. Conditions: in vivo. The essentials:
(§2)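 Male beagle dogs. Oral dose 10 mg/kg in 0.1% HPMC, pH 2. IV dose 2.5 mg/kg in 20% TEG/D5W. […] Clearance, Vdss, half-life and oral bioavailability (F%) derived from the plasma profiles.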

Data set [3] can be described thus: Volume of distribution at steady state in beagle dog at 2.5 mg/kg, iv. The format is ADME, organism-based, Canis lupus familiaris. Also on record: dose 2.5 mg/kg, route intravenous. Conditions: in vivo, read-out: Vdss. The essentials: as §2
A short description of data set [4]: Cytotoxicity against human SET2 cells expressing Jak2 V617F mutant after 72 hrs by MTS assay. In kind it is functional. To be noted: SET-2, 72 h. For orientation: Formazan colour is commonly taken as a measure of viable cells.
The test system of the next data set is Mus musculus. Put plainly: Toxicity in SCID mouse xenografted with human UKE1 cells assessed as body weight loss at 10 mg/kg, po bid administered for 14 days measured on day 31 (reference value: 7.1%). In kind it is organism-based. Further details: dose 10 mg/kg, route oral. To be noted: in vivo, 336 h. The gist of the method:
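UKE-1 cells mixed with matrigel implanted subcutaneously in female SCID mice. On day 15, mice randomized at a mean tumor volume of about 150 mm³. Oral gavage twice daily at 3 or 10 mg/kg, or vehicle, for 14 days. Tumor volume and body weight tracked through the dosing phase.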
On the technique in general: In xenograft studies the graft and the host belong to different species.

For data set [5], the target named is High affinity nerve growth factor receptor (Homo sapiens, UniProt P04629). The data set is described as follows: Inhibition of human TrkA. The essentials:
as §1

Data set [6] can be described thus: Oral bioavailability in Wistar rat at 10 mg/kg. In kind it is ADME, organism-based. To be noted: in vivo. The essentials: (§3)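 Rat pharmacokinetics. Oral dose 10 mg/kg in 0.1% HPMC. IV dose 3 mg/kg in 40% DMA/40% PEG/20% saline. Clearance, half-life, Vdss and oral bioavailability derived from the plasma profiles.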
Data set [7] is described as follows: Cytotoxicity against mouse BA/F3 cells expressing TEL-Tyk2 after 72 hrs by MTS assay. To be noted: BaF3, 72 h. In kind it is functional. The gist of the method:
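BaF3 cells transfected with the kinase domain of Jak1, Jak3 or Tyk2 (TEL fusions). Growth inhibition measured as the counter-screen for cellular selectivity.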

Data set [8] can be described thus: Half life in beagle dog at 10 mg/kg, po. The format is ADME, organism-based, Canis lupus familiaris. Also on record: dose 10 mg/kg, route oral. To be noted: in vivo. The essentials:
as §2

Data set [9] can be described thus: Cytotoxicity against human UKE1 cells expressing Jak2 V617F mutant after 72 hrs by MTS assay. The format is functional. Conditions: UKE1, 72 h.
The subject of data set [10] is Canis familiaris. The data set is described as follows: Oral bioavailability in beagle dog at 10 mg/kg. The format is ADME, organism-based, Canis lupus familiaris. Conditions: in vivo. The gist of the method: as §2
The target of data set [11] is Casein kinase II subunit alpha (Homo sapiens, UniProt P68400). The data set is described as follows: Inhibition of human recombinant 6 X His-tagged full length CK2alpha expressed in insect sf21 cells using CK2tide as substrate after 20 mins by fluorescence assay.
Sequence of Casein kinase II subunit alpha (P68400 whole entry): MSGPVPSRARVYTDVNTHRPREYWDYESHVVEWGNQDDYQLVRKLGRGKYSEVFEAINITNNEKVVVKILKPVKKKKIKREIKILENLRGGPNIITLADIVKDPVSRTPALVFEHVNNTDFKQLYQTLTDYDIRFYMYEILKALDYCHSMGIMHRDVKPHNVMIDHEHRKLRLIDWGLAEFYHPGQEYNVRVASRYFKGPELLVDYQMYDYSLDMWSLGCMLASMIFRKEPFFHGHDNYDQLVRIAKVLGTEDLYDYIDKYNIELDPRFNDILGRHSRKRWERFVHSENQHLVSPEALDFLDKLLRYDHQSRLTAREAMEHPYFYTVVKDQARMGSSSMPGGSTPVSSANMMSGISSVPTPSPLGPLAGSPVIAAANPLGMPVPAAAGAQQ
Data set [12] concerns the target T1, Tyrosine-protein kinase JAK3. The data set is described as follows: Inhibition of Jak3 (unknown origin).
Data set [13] deals with Receptor-type tyrosine-protein kinase FLT3 (Homo sapiens, UniProt P36888). Put plainly: Inhibition of human Flt3. The gist of the method:
as §1

Data set [14] can be described thus: Half life in Wistar rat at 10 mg/kg, po and 3 mg/kg, iv. In kind it is ADME, organism-based. Conditions: in vivo. The gist of the method:
as §3

For data set [15], the target named is Tyrosine-protein kinase Fgr (Homo sapiens, UniProt P09769). Put plainly: Inhibition of human Fgr. The essentials:
as §1

Where only a bound is given, the exact number is not on record here.

Sequence of Receptor-type tyrosine-protein kinase FLT3 (P36888 whole entry): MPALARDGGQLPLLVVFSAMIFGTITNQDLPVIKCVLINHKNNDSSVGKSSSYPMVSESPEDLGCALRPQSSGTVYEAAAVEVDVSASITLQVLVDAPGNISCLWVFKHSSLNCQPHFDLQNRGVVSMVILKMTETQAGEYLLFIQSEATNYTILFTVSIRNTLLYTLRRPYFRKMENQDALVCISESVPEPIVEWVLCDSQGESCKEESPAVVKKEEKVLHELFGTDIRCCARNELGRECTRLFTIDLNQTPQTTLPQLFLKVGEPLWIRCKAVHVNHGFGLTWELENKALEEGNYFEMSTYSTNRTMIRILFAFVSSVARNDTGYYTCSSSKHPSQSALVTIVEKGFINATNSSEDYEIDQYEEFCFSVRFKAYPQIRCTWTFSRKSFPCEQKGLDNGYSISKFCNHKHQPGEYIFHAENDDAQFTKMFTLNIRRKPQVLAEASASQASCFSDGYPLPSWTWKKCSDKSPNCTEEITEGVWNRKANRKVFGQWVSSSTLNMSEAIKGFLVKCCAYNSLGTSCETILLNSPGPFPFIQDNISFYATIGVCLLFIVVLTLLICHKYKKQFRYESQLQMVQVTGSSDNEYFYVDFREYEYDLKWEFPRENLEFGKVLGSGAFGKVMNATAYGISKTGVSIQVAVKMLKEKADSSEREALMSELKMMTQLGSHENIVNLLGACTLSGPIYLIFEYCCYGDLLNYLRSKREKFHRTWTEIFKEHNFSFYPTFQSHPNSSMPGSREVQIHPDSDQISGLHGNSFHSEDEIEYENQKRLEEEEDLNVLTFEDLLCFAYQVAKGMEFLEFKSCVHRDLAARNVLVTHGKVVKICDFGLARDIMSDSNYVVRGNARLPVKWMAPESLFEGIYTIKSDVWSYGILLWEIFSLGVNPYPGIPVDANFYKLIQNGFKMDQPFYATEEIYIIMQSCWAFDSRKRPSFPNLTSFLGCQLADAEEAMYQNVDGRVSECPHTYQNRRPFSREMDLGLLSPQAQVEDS
Sequence of Tyrosine-protein kinase Fgr (P09769 whole entry): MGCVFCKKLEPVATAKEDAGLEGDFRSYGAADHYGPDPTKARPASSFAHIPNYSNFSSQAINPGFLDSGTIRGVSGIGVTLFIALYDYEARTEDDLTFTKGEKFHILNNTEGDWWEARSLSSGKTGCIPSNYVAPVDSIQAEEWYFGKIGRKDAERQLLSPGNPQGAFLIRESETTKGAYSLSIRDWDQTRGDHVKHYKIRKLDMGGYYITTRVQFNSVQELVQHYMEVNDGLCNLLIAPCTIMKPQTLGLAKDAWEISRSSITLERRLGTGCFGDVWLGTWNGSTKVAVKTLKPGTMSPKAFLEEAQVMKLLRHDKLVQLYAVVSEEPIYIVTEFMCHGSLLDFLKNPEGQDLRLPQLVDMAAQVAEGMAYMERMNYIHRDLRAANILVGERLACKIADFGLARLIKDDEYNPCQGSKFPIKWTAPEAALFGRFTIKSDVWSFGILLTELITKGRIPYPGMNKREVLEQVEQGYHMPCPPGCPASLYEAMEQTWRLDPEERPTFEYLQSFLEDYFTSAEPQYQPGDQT
Sequence of High affinity nerve growth factor receptor (P04629 whole entry): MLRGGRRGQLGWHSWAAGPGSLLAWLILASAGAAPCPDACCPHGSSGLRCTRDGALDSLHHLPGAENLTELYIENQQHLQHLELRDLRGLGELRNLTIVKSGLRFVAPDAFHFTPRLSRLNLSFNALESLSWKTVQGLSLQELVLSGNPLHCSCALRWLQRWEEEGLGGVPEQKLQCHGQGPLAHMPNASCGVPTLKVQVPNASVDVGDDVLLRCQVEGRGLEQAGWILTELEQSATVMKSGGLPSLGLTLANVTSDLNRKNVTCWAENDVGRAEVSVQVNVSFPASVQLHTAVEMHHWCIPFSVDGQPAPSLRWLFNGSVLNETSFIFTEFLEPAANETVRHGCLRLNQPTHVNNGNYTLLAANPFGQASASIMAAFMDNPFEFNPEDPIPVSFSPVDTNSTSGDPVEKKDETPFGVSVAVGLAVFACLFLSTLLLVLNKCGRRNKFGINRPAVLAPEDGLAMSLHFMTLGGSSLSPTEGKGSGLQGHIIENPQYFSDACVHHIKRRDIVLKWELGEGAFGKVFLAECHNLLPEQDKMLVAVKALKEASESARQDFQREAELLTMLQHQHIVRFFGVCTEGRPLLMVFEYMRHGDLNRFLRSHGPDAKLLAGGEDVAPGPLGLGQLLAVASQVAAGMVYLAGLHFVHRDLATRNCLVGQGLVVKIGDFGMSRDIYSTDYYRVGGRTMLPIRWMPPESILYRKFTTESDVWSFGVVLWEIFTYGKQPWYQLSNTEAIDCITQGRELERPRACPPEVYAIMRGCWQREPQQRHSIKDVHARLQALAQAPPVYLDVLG

The term IC50 denotes the concentration at which inhibition is half-maximal. What is called AUC is the area under the concentration-time curve, a measure of exposure. A lower AUC goes with low exposure. The term GI50 denotes the concentration that inhibits growth by half. Read a high GI50 as less potent growth inhibition. For orientation: bioavailability means dose-corrected exposure relative to a reference, in per cent. Lower therefore signals poor availability. Broadly, the half-life is how long it takes for the measured level to halve. Lower therefore signals fast loss. On to `C[C@H](Nc1nc(Nc2cn(C)cn2)c2cc[nH]c2n1)c1ncc(F)cn1`, for which the 50% inhibitory concentration (IC50) is 0.035 µM in data set [1]; 0.035 µM in [5]; over 30 µM in data set [11]; 0.22 µM in data set [12]; 0.045 µM in data set [13]; 0.033 µM in data set [15]. In the data set with Canis familiaris [2], the AUC is 45 µM·h. The Vd in data set [3] is 1.9 L/kg. Further, the GI50 in data set [4] was determined as 0.014 µM; in data set [7], 0.76 µM; in data set [9], 0.055 µM. The Activity in the data set on Mus musculus turned out to be 3.1%. In [6], this molecule showed a bioavailability of 64%. The half-life in data set [8] is 7.6 h; in data set [14] it was 1.6 h. Moreover, the F in the data set with Canis familiaris [10] came out at 64%.

The values above are taken from ChEMBL document CHEMBL3112447, “Discovery of 1-methyl-1H-imidazole derivatives as potent Jak2 inhibitors” (J Med Chem, 2014).
